# Source: ChEMBL document CHEMBL1144585, “Synthesis and evaluation of N-acetyl-L-tyrosine based compounds as PPARalpha selective activators” (Eur J Med Chem, 2007)
# Columns and labels:
# [1] = molecular target: T1, Peroxisome proliferator-activated receptor alpha (Homo sapiens) (UniProt Q07869); experiment: Agonist activity at human recombinant PPARalpha at 50 uM by GAL4 transactivation assay relative to control; type: functional
# T1 sequence (whole entry): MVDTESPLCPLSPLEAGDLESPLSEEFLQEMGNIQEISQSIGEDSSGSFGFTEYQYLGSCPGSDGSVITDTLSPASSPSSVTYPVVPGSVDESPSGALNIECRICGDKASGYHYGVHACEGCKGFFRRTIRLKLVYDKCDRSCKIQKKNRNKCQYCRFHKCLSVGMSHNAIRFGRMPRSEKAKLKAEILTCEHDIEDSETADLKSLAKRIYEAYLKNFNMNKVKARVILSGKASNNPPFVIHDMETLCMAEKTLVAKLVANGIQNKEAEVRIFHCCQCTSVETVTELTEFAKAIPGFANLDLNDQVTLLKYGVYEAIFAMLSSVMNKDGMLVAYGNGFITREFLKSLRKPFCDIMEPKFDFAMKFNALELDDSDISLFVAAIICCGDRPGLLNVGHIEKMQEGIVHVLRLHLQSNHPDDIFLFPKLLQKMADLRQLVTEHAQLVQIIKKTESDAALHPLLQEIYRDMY
# Outline: (§1)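 Cell-based transcription assay: cells transfected with a GAL4–PPAR chimeric receptor expression plasmid, with luciferase gene activation as the read-out. PPARα was tested at 50 µM against WY 14,643 as the reference. PPARγ was tested at 30 µM against rosiglitazone as the reference. Values are fold activation at the same concentration.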
# [2] = molecular target: T2, Peroxisome proliferator-activated receptor gamma (Homo sapiens) (UniProt P37231); experiment: Agonist activity at human recombinant PPARgamma at 30 uM by GAL4 transactivation assay relative to control; type: functional; outline: as §1
# T2 sequence (whole entry): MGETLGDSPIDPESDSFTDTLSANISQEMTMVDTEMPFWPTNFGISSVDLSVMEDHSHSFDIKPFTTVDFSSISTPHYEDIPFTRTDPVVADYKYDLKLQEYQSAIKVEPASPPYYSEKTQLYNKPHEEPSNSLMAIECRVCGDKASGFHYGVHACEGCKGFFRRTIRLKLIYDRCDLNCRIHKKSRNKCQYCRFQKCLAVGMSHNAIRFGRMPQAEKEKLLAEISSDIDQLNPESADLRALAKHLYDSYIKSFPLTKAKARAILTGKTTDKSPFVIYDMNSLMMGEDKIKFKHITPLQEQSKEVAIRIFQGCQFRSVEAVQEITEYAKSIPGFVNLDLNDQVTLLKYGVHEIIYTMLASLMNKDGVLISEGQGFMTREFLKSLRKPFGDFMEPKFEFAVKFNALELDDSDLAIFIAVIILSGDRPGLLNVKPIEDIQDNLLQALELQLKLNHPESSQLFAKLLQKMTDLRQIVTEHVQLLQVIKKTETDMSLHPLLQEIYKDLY
Structure (SMILES),Fold change [1],Fold change [2]
CCOC(=O)[C@H](Cc1ccc(OCCn2c3ccccc3c3ccccc32)cc1)NC(C)=O,1.6,5.4
CN(CCOc1ccc(CC2SC(=O)NC2=O)cc1)c1ccccn1 (stereo not given),–,27.2
Cc1cccc(Nc2cc(Cl)nc(SCC(=O)O)n2)c1C,4.2,–
CCOC(=O)[C@H](Cc1ccc(OCCOc2ccc(C(=O)c3ccc(Cl)cc3)cc2)cc1)NC(C)=O,3.3,0.9
CCOC(=O)[C@H](Cc1ccc(OCCC(=O)Nc2ccccc2C(F)(F)F)cc1)NC(C)=O,1,1.8
CC(=O)N[C@@H](Cc1ccc(OCc2ccc(Cl)cc2)cc1)C(=O)O,3,1.9
CCOC(=O)[C@H](Cc1ccc(OCc2c3ccccc3cc3ccccc23)cc1)NC(C)=O,2.3,0.8
CCOC(=O)[C@H](Cc1ccc(OCc2ccc(Cl)cc2)cc1)NC(C)=O,2,1
CCN(CCOc1ccc(C[C@H](NC(C)=O)C(=O)O)cc1)c1cccc(C)c1,3.2,1.4
CCOC(=O)[C@H](Cc1ccc(OCc2ccc(OC)cc2)cc1)NC(C)=O,2.4,1.3
COc1ccc(COc2ccc(C[C@H](NC(C)=O)C(=O)O)cc2)cc1,4.4,5.4
CCOC(=O)[C@H](Cc1ccc(OCCN(CC)c2cccc(C)c2)cc1)NC(C)=O,2.9,1.1
CC(=O)N[C@@H](Cc1ccc(OCCC(=O)Nc2ccccc2C(F)(F)F)cc1)C(=O)O,2.5,1.2
CC(=O)N[C@@H](Cc1ccc(OCCOc2ccc(C(=O)c3ccc(Cl)cc3)cc2)cc1)C(=O)O,4.6,2.4
CC(=O)N[C@@H](Cc1ccc(OCCn2c3ccccc3c3ccccc32)cc1)C(=O)O,3.4,4.2
CC(=O)N[C@@H](Cc1ccc(OCc2c3ccccc3cc3ccccc23)cc1)C(=O)O,3.1,1.3
